Assay outcomes: PubChem BioAssay, several laboratories
In the library only some 1.2% were active in any assay of this set; here they are far more common.
Efa HMGR inh – blocks class II HMG-CoA reductase of Enterococcus faecalis | hit rate 0.41% among 190,000 | purified E. faecalis HMGR, NADPH absorbance 340 nm kinetic | inhibition, % at 10 µM;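 active = inhibition above a set limit, the median over all tested compounds plus 3 SD, cut at about 9.5% in these data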;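 note: enzyme runs in reverse so mevalonate oxidation gives rising NADPH absorbance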
TNAP act hi DEA – activators of human TNAP at high phosphate acceptor concentration; activation factor at 20 µM; AID 1136; 200,000 tested, under 10 active; purified TNAP, CDP-star luminescence, 1 M DEA, 30 min; hits give high values; 0 = EDTA background, 1 = DMSO-only activity;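 active = activation factor at least 2 at 20 µM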
Target sequence (P05186 whole entry, looked up): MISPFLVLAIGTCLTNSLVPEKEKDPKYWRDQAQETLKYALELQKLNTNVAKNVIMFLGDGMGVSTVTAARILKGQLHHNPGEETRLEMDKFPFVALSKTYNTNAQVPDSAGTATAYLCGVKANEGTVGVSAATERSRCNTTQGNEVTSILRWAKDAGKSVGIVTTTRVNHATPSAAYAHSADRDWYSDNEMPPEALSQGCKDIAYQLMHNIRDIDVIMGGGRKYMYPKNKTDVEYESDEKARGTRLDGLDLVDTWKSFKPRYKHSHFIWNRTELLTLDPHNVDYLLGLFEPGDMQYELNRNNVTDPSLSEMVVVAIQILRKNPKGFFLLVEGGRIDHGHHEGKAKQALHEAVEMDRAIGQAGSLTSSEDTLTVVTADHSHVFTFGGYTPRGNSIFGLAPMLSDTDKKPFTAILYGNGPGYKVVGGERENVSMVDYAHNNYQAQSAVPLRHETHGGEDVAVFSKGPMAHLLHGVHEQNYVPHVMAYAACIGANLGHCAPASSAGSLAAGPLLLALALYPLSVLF
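Control set: EDTA negative control, DMSO positive control / Assay system: human TNAP / Quantity: TNAP 1/800 final / Evaluation: TNAP activation factor scaled between EDTA and DMSO control wells / Measured by: luminescent substrate turnover signal / Compound dosing: one dose, 20 µM / Times: 30 min enzyme reaction at room temperature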
TNAP inh no acc – inhibitors of human TNAP without phosphate acceptor; P05186; purified TNAP, CDP-star luminescence, 30 min; inhibition, % at 20 µM; hit rate 0.26% among 200,000;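 active = tissue-nonspecific alkaline phosphatase inhibition above about 50% at 20 µM in the single-dose screen, limit read from the data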
TNAP inh hiacc – TNAP (human) inhibition, high acceptor. P05186. purified TNAP, CDP-star luminescence, 1 M DEA. inhibition, % at 20 µM. hit rate 0.03% among 200,000. AID 1135;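 active = over 50% inhibition of tissue-nonspecific alkaline phosphatase at 20 µM in the single-dose screen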
Insulin prom inh – TRM-6 insulin promoter activity inhibition | TRM-6 cells (human fetal islet line), insulin promoter-eGFP reporter, imaging; reporter expression induced with tamoxifen | inhibition, % at 2 µM | hit rate 0.9% among 130,000 | AID 1273;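 active = inhibition above the mean plus 3 SD, with well images judged a real hit on visual review, cut at about 60% in these data, passing the limit was not always enough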
Of the large screens only hits and unclear results are named; the others gave an inactive call.

CCC(C)N(CC(=O)Nc1cccc(C)c1C)C(=O)CCl (stereo unspecified)	Insulin prom inh 100
Cc1ccc(NC(=O)C2CC(=O)NC(N3CCCCC3)=N2)cc1Cl (stereo unspecified)	none
CC1CN(C(=O)Nc2ccccc2)c2ccccc2-[n+]2ccsc21 (stereo unspecified)	TNAP inh no acc 72
O=C1NC(=S)S/C1=C\c1ccc(SCc2ccco2)o1	Efa HMGR inh 13 (no result: Insulin prom inh)
O=C(CSc1ncn[nH]1)Nc1nc(-c2ccccc2)cs1	TNAP inh no acc 84
CN(Cc1ccccc1)c1nc(N)nc(Cl)c1C=O	Efa HMGR inh 14
Cc1ccc(SCC2=NN(c3nc(C)cc(C)n3)C(=O)C2)cc1	Insulin prom inh 66.7
O=C(COc1cccc2ccccc12)NCc1cccnc1	none
CC(NC(=O)C12CC3(C)CC(C)(CC(C)(C3)C1)C2)C(=O)O (stereo unspecified)	Insulin prom inh 70.6
Cc1cc(C(=O)Oc2cccnc2)ccc1[N+](=O)[O-]	Insulin prom inh 83.3
O=C(Cc1n[nH]c(=O)c2ccccc12)NCc1ccccn1	Efa HMGR inh 10
CCC(C)(C(=O)Nc1ccccc1C)N(C(=O)CNC(C)=O)c1ccccc1C (stereo unspecified)	none
CCCn1c(SCC(=O)Nc2nc(C)cs2)nnc1-c1cccnc1	Insulin prom inh 75.0
CCOC(=O)/C=C/C(=O)OCC(=O)Nc1ccc(C)cc1	Efa HMGR inh 11.3
COc1ccc(CCNC(=O)CSc2ncn[nH]2)cc1	Insulin prom inh 86
CCOc1cc(C(=O)NC2=NCCS2)cc(OCC)c1OCC	none
Cc1ccc(/C=N/Nc2ccnc3cc(Cl)ccc23)c(C)c1	none (no result: Insulin prom inh)
Cc1cccc(C)c1OCC(=O)Nn1c(=O)[nH]c2ccccc2c1=O	Efa HMGR inh 10.7
COC(=O)C1=NNC2(c3ccc(C)cc3)C(=O)N(c3ccc(C)cc3)C(=O)C12 (stereo unspecified)	none
Cc1cc(C)nc(NS(=O)(=O)c2ccc(N/C=C\C(=O)c3ccc(Cl)cc3)cc2)n1	Insulin prom inh 70
CC[n+]1c(/C=C/N(C)c2ccccc2)oc2ccc(Cl)cc21	none (no result: Insulin prom inh)
NC(=O)CSc1ccc(F)cc1	none (no result: Insulin prom inh)
COc1cc(CC(NC(C)=O)C(=O)NC2CCN(C(=O)C3CC3)CC2)cc(OC)c1 (stereo unspecified)	Efa HMGR inh 9.6 (no result: Insulin prom inh)
CCCCNC(=O)c1ccccc1NC(=O)CCSc1ccccc1	Efa HMGR inh 15
O=C(CCC(=O)Nc1cccc(Cl)c1)N/N=C/c1cc([N+](=O)[O-])ccc1O	TNAP inh no acc 80 (no result: Insulin prom inh)
CCOc1ccc(/C=N/n2cc(-c3ccccc3)[nH]c2=S)cc1	Efa HMGR inh 10.5 (no result: Insulin prom inh)
O=C(CSc1ncn[nH]1)NCCC(c1ccccc1)c1ccccc1	TNAP inh no acc 55, TNAP inh hiacc 51
CSc1nc(-c2ccc(Cl)cc2)nn1C(=O)c1ccco1	Insulin prom inh 83.3
N#C[C@H]1[C@H](c2ccccc2)[C@](C#N)(C(=O)c2ccccc2)[C@@H]2C=Cc3ccccc3N21	none (no result: Insulin prom inh)
COc1cc(/C=C(/Sc2nnc(-c3ccc(F)cc3)o2)C(=O)O)ccc1OC(F)F	Efa HMGR inh 10.5
COc1cc2nc(CN3CCC(C(O)(c4ccccc4)c4ccccc4)CC3)[nH]c(=O)c2cc1OC	none (no result: Insulin prom inh)
CC(Sc1nnnn1C)C(=O)Nc1ccc2c(c1)OCCO2 (stereo unspecified)	none
O=C1CCCN1CCCNc1ncnc2sccc12	none (no result: Insulin prom inh)
NCCSC1CC(=O)N(Cc2ccc(F)cc2)C1=O (stereo unspecified)	Efa HMGR inh 10 (no result: Insulin prom inh)
N#Cc1cc(-c2ccc(Cl)cc2)cnc1Sc1ccc(F)cc1	none (no result: Insulin prom inh)
COc1cc(/C=C/C(=O)CC(=O)/C=C/c2ccc(O)c(OC)c2)ccc1O	TNAP inh hiacc 52.6
Fc1ccc(N/N=C/c2cccnc2)c(F)c1	none
O=C(/C=C/c1ccccc1)NNC(=O)C1CC1	none
O=C(NNC(=O)c1c(F)cccc1F)c1ccccc1-n1cccc1	none (no result: Insulin prom inh)
Cc1no[n+]([O-])c1COc1ccc(/C=N/n2nnnc2N)cc1	none
Cc1cc(NC(=O)c2ccc3c(c2)OCO3)no1	Insulin prom inh 84.8
COc1ccc(NC(=O)COC(=O)C2CC3C=CC2C3)cc1 (stereo unspecified)	Insulin prom inh 79.0
CC1(C(=O)CSc2n[nH]c(-c3ccccc3Cl)n2)CCC(=O)O1 (stereo unspecified)	TNAP inh no acc 53.8
CN(C)S(=O)(=O)c1ccc(NC(=O)N2CCN(c3cccc(C(F)(F)F)c3)CC2)cc1	none
O=C(CSc1ncn[nH]1)NCCOc1ccccc1	none
CCC(CC)NC(=O)c1cccc(NC(=O)C(C)C)c1	none
O=C1CCCC/C1=N\Nc1ccc(OCc2ccccc2)cc1	none (no result: Insulin prom inh)
COc1ccccc1NC(=O)Cn1cnc2sc(C)c(S(=O)(=O)N3CCCCC3)c2c1=O	none
CCOC(=O)C(CC)n1cnc2c(nnn2-c2ccc(OC)cc2)c1=O (stereo unspecified)	Efa HMGR inh 27.0
Cc1oc(-c2cccs2)[n+]([O-])c1C	none (no result: Insulin prom inh)
O=C1CCCS(=O)(=O)c2ccccc21	none
O=C(CSc1nnnn1Cc1ccccc1)c1ccccc1F	Insulin prom inh 92.6
Cc1cccc(-n2nnc3c(=O)n(CC(=O)Nc4cc(C)on4)cnc32)c1	none
CC(=O)NC1C(=O)N=C(SCC(=O)Nc2sc3c(c2C#N)CCCCCC3)NC1=O (stereo unspecified)	Efa HMGR inh 9.8
CCOc1ccc(C(=O)NC2=NCCS2)cc1	Insulin prom inh 83.3
COc1ccc(OC)c2[nH]c(=O)c(CCNC(=O)c3ccc(Br)o3)cc12	Insulin prom inh 86
O=C(CCN1CCOCC1)NNC(=S)NC(=O)c1ccccc1	none (no result: Insulin prom inh)
CC1CC2(CC(C)(C(=O)CSc3n[nH]c(-c4ccccc4Cl)n3)OC2=O)C(=O)O1 (stereo unspecified)	TNAP inh no acc 52.9
Cc1cc(Cl)ccc1OCc1nnc2n1CCCCC2	none (no result: Insulin prom inh)
Cc1ccc(NS(=O)(=O)c2ccc(C(=O)OCC(=O)NCC3CCCO3)cc2)cc1 (stereo unspecified)	none (no result: Insulin prom inh)
COc1ccc(-n2c(Cc3cccn3C)nnc2SCC(=O)NC2CCCC2)cc1	Insulin prom inh 100
O=C(Oc1ccc2c(=O)c(Cl)coc2c1)c1ccncc1	Insulin prom inh 81.8
Cc1ccccc1-c1oc(C)c(C)[n+]1[O-]	Efa HMGR inh 15.3 (no result: Insulin prom inh)
CCC(=O)n1nc(-c2ccc(OC)cc2)nc1N	TNAP inh no acc 51
Cc1[nH][nH]c(=O)c1C(c1ccc(-c2ccccc2C(=O)O)o1)c1c(C)[nH][nH]c1=O	none (no result: Insulin prom inh)
Cc1cccc(S(=O)(=O)Nc2ccc(-c3cn4ccccc4n3)cc2)c1	Efa HMGR inh 14.1 (no result: Insulin prom inh)
Clc1ccc2nc(N3CCCCC3)[nH]c2c1	Insulin prom inh 86.7
CCC(OC(=O)C1=Cc2ccccc2OC1)C(=O)NCc1ccco1 (stereo unspecified)	Efa HMGR inh 12.5 (no result: Insulin prom inh)
C/C(=N\NC(=O)c1cccc(F)c1)c1cccc(NC(=O)c2ccc(F)cc2)c1	none (no result: Insulin prom inh)
Clc1ccc2nc(N3CCCCC3)sc2c1	none (no result: Insulin prom inh)
